Structures are written as SMILES. Active and inactive are the calls of the source. The rule behind the calls is not given here.

Data set [1] is described as follows: Growth inhibition of human OVCAR5 cells assessed as cell growth at 10 uM incubated for 48 hrs by sulforhodamine B assay relative to control. To be noted: OVCAR-5, 48 h, read-out: Activity. The format is functional. Summed up:
(§1)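 Run in the standard NCI 60-cell-line screen. Cells were exposed to drug for two days, and the read-out was sulforhodamine B staining. Compound was tested at a single final concentration of 10 µM in every line, and results are reported as growth percent.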
For orientation: The SRB assay estimates cell density from bound dye.

In a further data set the test system is NCI/ADR-RES. Kind of data set: Growth inhibition of human NCI/ADR-RES cells incubated for 48 hrs by sulforhodamine B assay. In kind it is functional. The note with it: for TGI: read-out: pTGI (converted). In a few lines:
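NCI 60-cell-line panel, standard protocol. Cells exposed to compound for two days, growth read by sulforhodamine B staining. Tested at five 10-fold dilutions, top concentration 100 µM, to give dose-response curves.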

Data set [2] can be described thus: Growth inhibition of human UACC62 cells assessed as cell growth at 10 uM incubated for 48 hrs by sulforhodamine B assay relative to control. In kind it is functional. The note with it: UACC-62, 48 h, read-out: Activity. In a few lines: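 NCI 60-cell line standard protocol, one-dose screen: single final concentration 10 µM, 2-day drug exposure, sulforhodamine B (SRB) endpoint; read-out is growth percent relative to untreated control.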

Data set [3] in a line: Growth inhibition of human OVCAR8 cells assessed as cell growth at 10 uM incubated for 48 hrs by sulforhodamine B assay relative to control. In kind it is functional. To be noted: OVCAR-8, 48 h, read-out: Activity. In a few lines:
as §1

Data set [4] can be described thus: Plasma concentration in mouse at 20 mg/kg, po administered through gavage after 8 hrs by LC-MS/MS analysis. In kind it is ADME, organism-based. In a few lines: (§2)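 Ten mice given 20 mg/kg by oral gavage in Labrasol (20 mg/mL solution). Two mice sacrificed at each of 5 min, 15 min, 1 h, 4 h and 8 h. Plasma measured by LC-MS/MS after acetonitrile precipitation with lorazepam internal standard on a C18 UPLC column (calibration 5-500 ng/mL). Mean of two animals per time point.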

In data set [5] the target is Protein kinase C (PKC) (Homo sapiens) (UniProt O94806+P41743+P17252+P05129+Q05655+P05771+Q05513+Q02156+P24723+Q15139+Q04759). Kind of data set: Activation of PKC in human 786-0 cells at 1 uM. In kind it is cell-based.
The nature of data set [6]: Plasma concentration in mouse at 20 mg/kg, po administered through gavage after 1 hr by LC-MS/MS analysis. The format is ADME, organism-based. In a few lines:
as §2

Data set [7] can be described thus: Plasma concentration in mouse at 100 mg/kg, po administered through gavage after 30 mins by LC-MS/MS analysis. The format is ADME, organism-based. Summed up: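 Oral gavage to mice in Labrasol vehicle (compound dissolved directly at 20 mg/mL); dose groups 5, 10, 50 and 100 mg/kg. Plasma sampled 30 min after dosing. Analysis by HPLC-MS/MS: acetonitrile protein precipitation with lorazepam internal standard, C18 UPLC column, calibration range 5-500 ng/mL.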

The nature of data set [8]: Plasma concentration in mouse at 20 mg/kg, po administered through gavage after 0.083 hrs by LC-MS/MS analysis. The format is ADME, organism-based. In a few lines: as §2
In data set [9] the test system is EKVX. Description: Growth inhibition of human EKVX cells incubated for 48 hrs by sulforhodamine B assay. In kind it is functional. Summed up: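 Run in the NCI 60-cell-line protocol, with 2-day drug exposure and sulforhodamine B read-out. Dose-response testing used five 10-fold dilutions starting from a high concentration of 100 µM.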
Data set [10] is described as follows: AUClast in mouse at 20 mg/kg, po administered through gavage up to 8 hrs by LC-MS/MS analysis. In kind it is ADME, organism-based. More on the design: time < 8 hr, dose 20 mg/kg, route oral. The note with it: in vivo. In a few lines:
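Mice received 20 mg/kg by oral gavage as a 20 mg/mL solution in Labrasol. Two mice were sacrificed at each of 5 min, 15 min, 1 h, 4 h and 8 h, ten mice in total. Plasma was precipitated with acetonitrile containing lorazepam internal standard and analysed by C18 UPLC-MS/MS, calibrated over 5-500 ng/mL. AUClast was calculated from these time points.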

Data set [11] is described as follows: Plasma concentration in mouse at 20 mg/kg, po administered through gavage after 0.25 hrs by LC-MS/MS analysis. In kind it is ADME, organism-based. Summed up:
as §2

The nature of data set [12]: Plasma concentration in mouse at 20 mg/kg, po administered through gavage after 4 hrs by LC-MS/MS analysis. In kind it is ADME, organism-based. Summed up: as §2
A short description of data set [13]: Toxicity in po dosed mouse administered through gavage. The format is organism-based. The note with it: in vivo.
The test system of data set [14] is EKVX. Description: Growth inhibition of human EKVX cells assessed as cell growth at 10 uM incubated for 48 hrs by sulforhodamine B assay relative to control. In kind it is functional. The note with it: read-out: Activity. In a few lines: as §1

Consider `C/C(=C\C(=O)O[C@H]1[C@@H]2[C@H](C)CC[C@H]2[C@]2(C)O[C@@]1(C(C)C)C[C@H]2NC(=O)CO)c1ccccc1`, for which the growth at 10 µM was determined as 119% in data set [1], 102% in data set [2] and 61.2% in data set [3]. The GI50 (as a rule, the concentration that inhibits growth by half) with NCI/ADR-RES was 7.94 µM. Also, the 50% lethal concentration (LC50) (usually the concentration lethal to half of the exposed cells or organisms) in the data set on NCI/ADR-RES is > 100 µM. Moreover, the TGI in the data set with NCI/ADR-RES was 69.2 µM.
On to `CC(C)[C@@]12C[C@@H](NC(=O)CO)[C@@](C)(O1)[C@@H]1CC[C@@H](C)[C@H]1[C@@H]2OC(=O)/C=C/c1ccccc1`, for which, in [4], the concentration at 8 h came out at 67.8 ng/mL. The result in [5] was inactive. Besides, in [6], the concentration at 1 h came to 73.2 ng/mL. Moreover, the concentration at 0.5 h in data set [7] is ≤ 700 ng/mL. In addition, the concentration at 0.083 h in data set [8] turned out to be 10 ng/mL. The concentration for 50% growth inhibition (GI50) is 11.2 µM in the data set on EKVX [9] and 3.47 µM with NCI/ADR-RES. In the data set on EKVX [9] (read-out: pLC50 (the source's name) (converted)), the CC50 was > 50.1 µM. The TGI in the data set on EKVX [9] (read-out: pTGI) and with NCI/ADR-RES was > 50.1 µM each time. The AUC(0-t) (in general, the area under the concentration-time curve up to a stated or last time point) at 8 h in [10] stood at 524 ng·h/mL. Moreover, the growth at 10 µM in data set [1] turned out to be 93%; with EKVX [14], 69%; in data set [2], 92.1%; in data set [3] it was 51.5%. Also, the concentration at 0.25 h in data set [11] is 40.7 ng/mL. In addition, the concentration at 4 h in data set [12] came out at 59 ng/mL. In data set [13], this compound had an MTD of 50 mg/kg. Further, in the data set on NCI/ADR-RES, the 50% lethal concentration (LC50) was > 50.1 µM.
Take `CC(C)[C@@]12C[C@@H](NC(=O)CO)[C@@](C)(O1)[C@@H]1CC[C@@H](C)[C@H]1[C@@H]2OC(=O)c1ccc2ccccc2c1`: the growth at 10 µM in data set [1] was found to be 84.5%. In addition, in the data set with NCI/ADR-RES, the GI50 was 11 µM, the LC50 is 57.5 µM and the TGI was 25.1 µM. Also, in data set [2], the growth at 10 µM is 85%. For the same compound, the growth at 10 µM in data set [3] stood at 51.3%.
In the case of `CC(C)[C@@]12C[C@@H](NC(=O)CO)[C@@](C)(O1)[C@@H]1CC[C@@H](C)[C@H]1[C@@H]2OC(=O)/C=C/C1CCCCC1`, the growth at 10 µM in data set [1] was found to be 92.6%; in data set [2] it was 101%; in data set [3] it was 107%. Also, in the data set on NCI/ADR-RES, the GI50 is 40.7 µM. In addition, in the data set on NCI/ADR-RES, the median lethal concentration (LC50) was > 44.7 µM. The TGI in the data set on NCI/ADR-RES is > 44.7 µM.
Turning to `CC(C)[C@@]12C[C@@H](NC(=O)CF)[C@@](C)(O1)[C@@H]1CC[C@@H](C)[C@H]1[C@@H]2OC(=O)/C=C/c1ccccc1`, the growth at 10 µM was found to be 102% in data set [1], 99.6% in data set [2] and 107% in data set [3].
